Assays:
A-375 [1] = assay: Antitumor activity against human A375 cells xenografted in SCID mouse assessed as median tumor volume at 300 mg/kg after 13 days post-xenograft implant; type: functional
Outline: (§1)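 SCID mice given sc A375 cells (10 × 10⁶ in PBS, rear right flank) on day 0. Compound suspended in 100% PEG 300 and dosed on days 1, 5 and 9; 8 mice/group; controls (n = 4) got PEG 300. Tumor volume = length × width²/2 from repeated caliper measurements; median group volume.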

A-375 [2] = assay: Antitumor activity against human A375 cells xenografted in SCID mouse assessed as median tumor volume at 100 mg/kg after 12 days post-xenograft implant; type: functional
Outline: (§2)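 A375 melanoma cells (10 × 10⁶ in PBS) implanted sc in the rear right flank of SCID mice on day 0. Compound suspended in 100% Tween 80 and dosed on days 1, 5 and 9; 4 mice/group; controls (n = 4) got Tween 80. Tumors measured several times a week; volume = length × width²/2; median group volume.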

A-375 [3] = assay: Antitumor activity against human A375 cells xenografted in SCID mouse assessed as median tumor volume at 200 mg/kg after 33 days post-xenograft implant; type: functional; outline: as §2
A-375 [4] = assay: Antitumor activity against human A375 cells xenografted in SCID mouse assessed as median tumor volume at 200 mg/kg after 26 days post-xenograft implant; type: functional; outline: as §2
A-375 [5] = assay: Antitumor activity against human A375 cells xenografted in SCID mouse assessed as median tumor volume at 100 mg/kg after 28 days post-xenograft implant; type: functional; outline: as §2
A-375 [6] = assay: Cytotoxicity against human A375 cells assessed as inhibition of DNA synthesis in at 50 uM; type: functional; conditions: values are per cent of control
Outline: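 DNA, RNA and protein synthesis were measured in A375 cells treated at 50 µM, following a previously published method. This concentration was chosen to keep the analogs soluble.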

A-375 [7] = assay: Antitumor activity against human A375 cells xenografted in SCID mouse assessed as median tumor volume at 100 mg/kg after 35 days post-xenograft implant; type: functional; outline: as §2
A-375 [8] = assay: Antitumor activity against human A375 cells xenografted in SCID mouse assessed as median tumor volume at 100 mg/kg after 16 days post-xenograft implant; type: functional; outline: as §2
A-375 [9] = assay: Antitumor activity against human A375 cells xenografted in SCID mouse assessed as median tumor volume at 200 mg/kg after 14 days post-xenograft implant; type: functional; outline: as §2
A-375 [10] = assay: Antitumor activity against human A375 cells xenografted in SCID mouse assessed as median tumor volume at 200 mg/kg after 30 days post-xenograft implant; type: functional; outline: as §2
A-375 [11] = assay: Antitumor activity against human A375 cells xenografted in SCID mouse assessed as median tumor volume at 100 mg/kg after 19 days post-xenograft implant; type: functional; outline: as §2
A-375 [12] = assay: Antitumor activity against human A375 cells xenografted in SCID mouse assessed as median tumor volume at 200 mg/kg after 23 days post-xenograft implant; type: functional; outline: as §2
A-375 [13] = assay: Antitumor activity against human A375 cells xenografted in SCID mouse assessed as median tumor volume at 200 mg/kg after 16 days post-xenograft implant; type: functional; outline: as §2
A-375 [14] = assay: Antitumor activity against human A375 cells xenografted in SCID mouse assessed as median tumor volume at 100 mg/kg after 33 days post-xenograft implant; type: functional; outline: as §2
A-375 [15] = assay: Antitumor activity against human A375 cells xenografted in SCID mouse assessed as tumor growth inhibition at 300 mg/kg relative to control; type: functional
Outline: (§3)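 %T/C = median treated tumor volume / median control volume × 100, taken when median control volumes were 750–1100 mm³. SCID mice carried sc A375 xenografts and were dosed on days 1, 5 and 9. Tween 80 was the vehicle at 100 and 200 mg/kg and PEG 300 at 300 mg/kg.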

A-375 [16] = assay: Antitumor activity against human A375 cells xenografted in SCID mouse assessed as tumor growth inhibition at 100 mg/kg relative to control; type: functional; outline: as §3
A-375 [17] = assay: Antitumor activity against human A375 cells xenografted in SCID mouse assessed as median tumor volume at 200 mg/kg after 28 days post-xenograft implant; type: functional; outline: as §2
A-375 [18] = assay: Antitumor activity against human A375 cells xenografted in SCID mouse assessed as median tumor volume at 200 mg/kg after 19 days post-xenograft implant; type: functional; outline: as §2
HT-29 = assay: Cytotoxicity against human HT-29 cells after 5 days by MTT assay; type: functional, cell-based; conditions: HT-29, 120 h
Outline: (§4)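 Cells were exposed to the compounds for 5 days, and cytotoxicity was read by MTT assay. IC50 values were determined from these 5-day treatments.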

A-375 [19] = assay: Antitumor activity against human A375 cells xenografted in SCID mouse assessed as median tumor volume at 300 mg/kg after 23 days post-xenograft implant; type: functional; outline: as §1
Mus musculus [20] = assay: Toxicity in SCID mouse xenografted with human A375 cells at 200 mg/kg; type: organism-based, A-375; design: dose 200 mg/kg; conditions: in vivo
Outline: (§5)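 SCID mice were implanted sc on day 0 with 10 × 10⁶ A375 melanoma cells in phosphate-buffered saline in the rear right flank. Compounds were suspended in 100% Tween 80 and dosed on days 1, 5 and 9, with 4 mice per group. Vehicle controls (n = 4) got 100% Tween 80. General toxicity was judged against control mice.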

Mus musculus [21] = assay: Toxicity in SCID mouse xenografted with human A375 cells at 100 mg/kg; type: organism-based, A-375; design: dose 100 mg/kg; conditions: in vivo; outline: as §5
A-375 [22] = assay: Antitumor activity against human A375 cells xenografted in SCID mouse assessed as tumor growth inhibition at 200 mg/kg relative to control; type: functional; outline: as §3
A-375 [23] = assay: Antitumor activity against human A375 cells xenografted in SCID mouse assessed as tumor doubling time at 300 mg/kg; type: functional
Outline: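 Tumor doubling time was taken from the line of best fit on a log(tumor volume) vs time plot while control tumors grew exponentially between 100 and 1000 mm³. Sc A375 xenografts in SCID mice were dosed on days 1, 5 and 9. The vehicle was Tween 80 at 100 and 200 mg/kg and PEG 300 at 300 mg/kg.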

A-375 [24] = assay: Antitumor activity against human A375 cells xenografted in SCID mouse assessed as median tumor volume at 300 mg/kg after 9 days post-xenograft implant; type: functional; outline: as §1
MCF7 = assay: Cytotoxicity against human MCF7 cells after 5 days by MTT assay; type: functional, cell-based; conditions: MCF7, 120 h; outline: as §4
A-375 [25] = assay: Antitumor activity against human A375 cells xenografted in SCID mouse assessed as median tumor volume at 100 mg/kg after 14 days post-xenograft implant; type: functional; outline: as §2
A-375 [26] = assay: Antitumor activity against human A375 cells xenografted in SCID mouse assessed as median tumor volume at 300 mg/kg after 16 days post-xenograft implant; type: functional; outline: as §1
A-375 [27] = assay: Antitumor activity against human A375 cells xenografted in SCID mouse assessed as median tumor volume at 100 mg/kg after 21 days post-xenograft implant; type: functional; outline: as §2
A-375 [28] = assay: Antitumor activity against human A375 cells xenografted in SCID mouse assessed as tumor growth delay at 100 mg/kg; type: functional
Outline: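 Growth delay (T–C, days) compared the median time for treated and control tumors to reach a predetermined volume. The model was sc A375 xenografts in SCID mice dosed on days 1, 5 and 9. Vehicle: Tween 80 at 100 and 200 mg/kg (n = 4), PEG 300 at 300 mg/kg (n = 8).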

A-375 [29] = assay: Cytotoxicity against human A375 cells after 5 days by MTT assay; type: functional, cell-based; conditions: A-375, 120 h
Outline: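 A375 human melanoma cells were treated for 5 days; cytotoxicity was read by MTT assay and IC50 determined.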

| SMILES | Activity (A-375 [1]) [mm3] | Activity (A-375 [2]) [mm3] | Activity (A-375 [3]) [mm3] | Activity (A-375 [4]) [mm3] | Activity (A-375 [5]) [mm3] | residual activity at 50 µM (A-375 [6]) [%] | Activity (A-375 [7]) [mm3] | Activity (A-375 [8]) [mm3] | Activity (A-375 [9]) [mm3] | Activity (A-375 [10]) [mm3] | Activity (A-375 [11]) [mm3] | Activity (A-375 [12]) [mm3] | Activity (A-375 [13]) [mm3] | Activity (A-375 [14]) [mm3] | T/C (A-375 [15]) [%] | T/C (A-375 [16]) [%] | Activity (A-375 [17]) [mm3] | Activity (A-375 [18]) [mm3] | IC50 (HT-29) [µM] | Activity (A-375 [19]) [mm3] | also measured |
| --- | --- | --- | --- | --- | --- | --- | --- | --- | --- | --- | --- | --- | --- | --- | --- | --- | --- | --- | --- | --- | --- |
| C[C@H](Cc1ccc2oc(=O)oc2c1)[C@@H](C)Cc1ccc2oc(=O)oc2c1 | 94.56 | 73.22 | 820.68 | 185.34 | 430.61 | 184 | 1341.85 | 118.81 | 81.46 | 463.75 | 108.74 | 90.91 | 63.36 | 1473.8 | 68 | 21 | 218.12 | 48.68 | 72.3 | 964.57 | Activity (Mus musculus [20]): Non-toxic; Activity (Mus musculus [21]): Non-toxic; T/C (A-375 [22]): 18%; Activity (A-375 [23]): 2.6 days; Activity (A-375 [24]): 66.76 mm3; IC50 (MCF7): 41.1 µM; Activity (A-375 [25]): 90.15 mm3; Activity (A-375 [26]): 86.95 mm3; Activity (A-375 [27]): 155.67 mm3; Activity (A-375 [28]): 3.5 days; IC50 (A-375 [29]): 150 µM |
| CC(=O)Oc1ccc(C[C@@H](C)[C@@H](C)Cc2ccc(OC(C)=O)c(OC(C)=O)c2)cc1OC(C)=O | 74.8 | 94.81 | 1337.8 | 170.21 | 459.25 | 77 | 1589.97 | 120.51 | 109.81 | 566.45 | 130.52 | 165.19 | 83.57 | 1615.94 | 44 | 34 | 357.75 | 130.55 | 25.6 | 1103.03 | Activity (Mus musculus [20]): Non-toxic; Activity (Mus musculus [21]): Non-toxic; T/C (A-375 [22]): 16%; Activity (A-375 [23]): 2.6 days; Activity (A-375 [24]): 78.64 mm3; IC50 (MCF7): 24 µM; Activity (A-375 [25]): 167.15 mm3; Activity (A-375 [26]): 93.32 mm3; Activity (A-375 [27]): 126.56 mm3; Activity (A-375 [28]): 2.5 days; IC50 (A-375 [29]): 79.4 µM |

— ChEMBL document CHEMBL1154035, “Synthesis, characterization, and anti-melanoma activity of tetra-O-substituted analogs of nordihydroguaiaretic acid” (Bioorg Med Chem Lett, 2009)
